# Mot1-301 SUMO: inhibitors of SUMOylation pathway: yeast Mot1-301 growth rescue; S. cerevisiae Mot1-301 growth rescue, ATP luminescence, 38.5C; percent above DMSO median, 100 means doubled; growth rescue, % at 18.8 µM; 1% of 320,000 active; AID 2716;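 active means every valid replicate shows activation above 250% relative to neutral control wells; inactive means the rest, any valid replicate at or below 250%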;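 further: OY570 slx delta 5 strain wells were the positive control but not used for scaling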
# KCC2 mod: KCC2 (human) Cl- transport modulation | 2.2% of 190,000 active | B-score of Tl+ flux slope (higher = more flux/activation; lower = inhibition) at 10 µM | Q9H2X9 | KCC2 cells, thallium flux FluoZin-2 fluorescence;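 active means thallium flux slope and its plate-corrected score both differing from the plate sample mean at a set confidence after two filtering rounds, in either direction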;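 further: slope of fluorescence scaled to starting intensity during 10 to 20 s after thallium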
# KCNQ1 act: human KCNQ1 channel potentiation or activation; P51787; CHO-K1 KCNQ1, thallium flux FluxOR fluorescence; active compounds read high; B-score at 10 µM; 0.35% of 310,000 active;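 active means fluorescence ratio B-score, a plate-corrected score, at least three library SD, with initial intensity B-score within 5 SD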
#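 Doses: Single concentration per compound, DMSO matched to controls | Test system: KCNQ1-transfected CHO-K1 cells | Timing: 90 min dye loading and 20 min compound exposure, both at room temperature | Measured by: Kinetic FluxOR thallium fluorescence, 10-s 1-Hz baseline, 110-s post-stimulus read | Medium: Assay buffer with matched DMSO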
# KCNQ1 block: blocks the human KCNQ1 potassium channel. P51787. CHO-K1 KCNQ1, FluxOR thallium flux fluorescence; active compounds read high. B-score at 10 µM. 1.3% of 310,000 active. AID 2642;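 active means compounds whose thallium flux B-score, printed positive for inhibition, exceeds three library SD while starting fluorescence stays within three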;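 further: channel opened by potassium depolarization with thallium stimulus after 20 min compound exposure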
# hERG rescue: compounds protecting human hERG from proarrhythmic drug block | activation (rescue from dofetilide block), less the hit threshold, % at 10 µM | 0.51% of 310,000 active | AID 1511 | Q12809 | CHO-hERG, FluxOR thallium flux, dofetilide IC70 present;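 active means activation above the mean of controls blocked by dofetilide plus 5 SD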;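 further: thallium influx through hERG after potassium depolarization seen as dye fluorescence rise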
# Target sequence (Q12809 whole entry, looked up): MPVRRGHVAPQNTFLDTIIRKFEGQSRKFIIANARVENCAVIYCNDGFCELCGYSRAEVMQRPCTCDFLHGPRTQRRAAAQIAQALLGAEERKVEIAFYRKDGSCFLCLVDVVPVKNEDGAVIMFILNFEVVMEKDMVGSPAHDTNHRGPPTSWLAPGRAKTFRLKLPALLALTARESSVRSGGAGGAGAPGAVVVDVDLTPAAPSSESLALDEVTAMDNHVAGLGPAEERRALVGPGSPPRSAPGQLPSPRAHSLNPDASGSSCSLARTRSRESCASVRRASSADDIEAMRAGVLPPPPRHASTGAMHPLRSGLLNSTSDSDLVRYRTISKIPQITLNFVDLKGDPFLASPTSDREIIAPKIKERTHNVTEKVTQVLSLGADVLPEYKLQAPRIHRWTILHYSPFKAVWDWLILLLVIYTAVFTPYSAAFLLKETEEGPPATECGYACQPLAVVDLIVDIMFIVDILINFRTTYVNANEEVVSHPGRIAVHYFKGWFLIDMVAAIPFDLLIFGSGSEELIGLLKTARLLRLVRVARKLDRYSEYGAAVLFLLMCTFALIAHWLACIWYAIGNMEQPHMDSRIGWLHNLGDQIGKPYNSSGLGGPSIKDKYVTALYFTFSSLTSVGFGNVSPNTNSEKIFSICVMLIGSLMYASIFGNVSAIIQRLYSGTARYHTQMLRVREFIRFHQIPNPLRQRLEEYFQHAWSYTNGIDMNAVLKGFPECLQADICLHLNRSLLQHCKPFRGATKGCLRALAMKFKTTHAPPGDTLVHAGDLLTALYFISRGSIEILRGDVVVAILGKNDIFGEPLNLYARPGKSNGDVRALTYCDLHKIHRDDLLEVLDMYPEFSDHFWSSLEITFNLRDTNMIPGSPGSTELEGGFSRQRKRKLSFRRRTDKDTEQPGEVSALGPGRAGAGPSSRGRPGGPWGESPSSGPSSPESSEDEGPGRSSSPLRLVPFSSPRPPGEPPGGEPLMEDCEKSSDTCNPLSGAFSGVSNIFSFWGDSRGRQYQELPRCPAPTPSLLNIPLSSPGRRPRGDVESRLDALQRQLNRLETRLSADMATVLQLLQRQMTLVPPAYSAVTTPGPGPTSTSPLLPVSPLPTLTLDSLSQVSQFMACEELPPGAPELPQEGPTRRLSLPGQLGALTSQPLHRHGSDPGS
# AI-2 QS modul: Vibrio harveyi AI-2 quorum sensing modulation | AID 2094 | activity change, % at 7.5 µM | 0.4% of 300,000 active | Vibrio harveyi JMH597 AI-2 luminescence/OD600 ratio, 9 h; active compounds read low; strain lacks LuxN and CqsS sensors; 0 = neutral-control median; in the data active means activity change below about -75%, passing the limit was not always enough;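 further: luminescence divided by OD600 gain over 9 h not by final OD600 alone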
# * marks the source's active call; other numbers are inactive results; i = inactive; . = no result given. Shown are actives, neighbours in structure and some others; about 4.2% of the full set was active somewhere.
SMILES,Mot1-301 SUMO,KCC2 mod,KCNQ1 act,KCNQ1 block,hERG rescue,AI-2 QS modul
O=C(NC1CC2CCCC(C1)N2Cc1cccs1)c1ccc([N+](=O)[O-])cc1 (stereo not drawn),-26,-0.51,i,i,-11,0
C(=N\N(Cc1ccccc1)c1ccccc1)/c1cccnc1,622,-0.87,i,i,-11,-8
Cc1ccc([N+](=O)[O-])cc1NC(=O)CN(C1CCCCC1)S(=O)(=O)c1ccc(Cl)cc1,.,-2.1,i,7*,-8,9
O=C(/C=C/c1ccco1)N1CCN(c2ncccn2)CC1,15,0.33,i,i,-4,29
Cc1ccc(/C=C/C(=O)c2cc(Br)ccc2OC(=O)c2ccco2)cc1,115,-0.032,i,i,-12,12
COC(=O)[C@H](CC(C)C)NC(=O)NCCC1=CCCCC1,-2,0.17,i,i,-6,20
Cc1ccc(-c2cc(C(=O)N/N=C/c3c(C)nn(-c4ccccc4)c3C)[nH]n2)cc1,.,-0.88,i,13*,-7,13
Cc1ccc(S(=O)(=O)N(C)CC(=O)N2CCCCCC2)cc1,-16,.,i,i,-3,-1
O=C(NC1CCCCC1)C(c1ccc2ncccc2c1)N(Cc1ccc2c(c1)OCO2)C(=O)c1cccs1 (stereo not drawn),134,.,i,6*,-6,20
COc1cc(C)ccc1OCc1cc(C(=O)NCCN2CCOCC2)no1,12,.,i,i,-13,21
O=C1CC(SC(=Nc2ccccc2)Nc2ccccc2)C(=O)N1c1cccc2ccccc12 (stereo not drawn),-9,.,i,i,1,35
OC[C@@H](O)[C@H](O)C(/C=N/Nc1ccccc1)=N\Nc1ccccc1,159,0.34,i,i,-12,8
Cc1cc(C)n(C(C[N+](=O)[O-])c2ccc(Cl)cc2)n1 (stereo not drawn),279*,-0.79,i,i,-14,-31
S=C1NC2(CCCCC2)NN1c1ccccc1,364*,.,i,i,-11,22
CCn1cc(C(=O)NCC(OC)OC)c(=O)c2cc(S(=O)(=O)N3CCC(C)CC3)ccc21,7,.,i,6*,-10,3
O=C(CCOc1ccccc1)Nc1ccnn1C1CCN(C(=O)CCC(F)(F)F)CC1,12,.,i,i,-6,9
N#Cc1c(-c2ccncc2)c2c([nH]c1=S)CCCC2,-9,-1.1,i,i,-17,3
O=C(O)/C=C/C(=O)NNC(=O)c1ccccc1Br,-14,0.1,i,i,-7,20
Cc1c(Cl)cccc1NC(=S)NCCC(c1ccccc1)c1ccccc1,6,-0.057,i,11*,-5,13
CN(C)S(=O)(=O)c1cccc(NC(=O)COC(=O)/C=C/c2ccc([N+](=O)[O-])cc2)c1,6,-0.84,i,i,8.1*,23
COc1ccc(-n2c(C)nc3c(cnn3-c3ccc(Cl)cc3)c2=O)cc1,8,-1.4,i,i,6.8*,-18
O=C(NNc1nc2cc3c(cc2s1)OCCO3)c1ccc(F)cc1,1,-0.67,i,i,-6,-90*
CCOC(=O)c1ccc(NC(=O)Cn2nc(C)c3ccccc3c2=O)cc1,345,.,i,i,-8,-97*
COC(=O)c1sc(NC(=S)NNC(=O)c2c(Br)c(C)nn2C)c(C(=O)OC)c1C,-1,.,i,6*,-11,64
Cc1ccccc1/C=C1\SC(=S)N(/N=C/c2cc([N+](=O)[O-])ccc2O)C1=O,553,.,i,i,-20,5
SMILES,Mot1-301 SUMO,KCC2 mod,KCNQ1 act,KCNQ1 block,hERG rescue,AI-2 QS modul
COC(=O)c1cccc(-c2ccc(/C=N/N3C(=O)C4C5C=CC(C6CC56)C4C3=O)o2)c1 (stereo not drawn),1,-1.4,i,7*,-12,37
CC1C(=O)C(C)C(c2ccco2)NC1c1ccco1 (stereo not drawn),-17,-0.17,i,i,-5,0
COc1ccc(C(CC(=O)c2ccc(C)cc2)Nc2ccc([N+](=O)[O-])cc2)cc1 (stereo not drawn),-2,-0.76,i,6*,-8,9
Cc1ccc(-n2nnc3c(=O)n(Cc4cccc(C)c4)cnc32)cc1,405*,-0.47,i,i,-10,-1
CC(C)(C)c1ccc(C(=O)NC2CCS(=O)(=O)C2)cc1 (stereo not drawn),-5,.,i,i,-5,22
CS(=O)(=O)c1ccc2nc(NC(=O)c3ccco3)sc2c1,-12,1.2,i,i,-16,38
Cc1cc2nc(-c3ccc(SCc4ccccc4C#N)nc3)[nH]c2cc1C,-15,.,i,7*,-1,26
O=C(Cn1nc(Cc2ccncc2)c2ccccc2c1=O)N1CCc2ccccc2C1,-13,-3.7*,.,.,.,.
COc1ccc(C2=NS(=O)(=O)N(C)C(C(=O)Nc3ccc(C(C)=O)cc3)=C2)cc1OC,4,.,i,i,-16,19
CCOc1ccc2[nH]c(=O)c(CN(CCN3CCCC3)C(=S)Nc3ccccc3OCC)cc2c1,9,0.19,10*,i,-10,7
CCCCN=C1NC(=O)C(CC(=O)Nc2ccc(Cl)cc2)S1 (stereo not drawn),306*,-1.5,i,i,-4,7
CN(C)CCN1C(=O)C(=O)/C(=C(/O)c2ccc(S(=O)(=O)N3CCOCC3)cc2)C1c1ccccc1 (stereo not drawn),315*,.,i,i,-6,7
CCOC(=O)c1ccc(NC(=S)Nc2ccc(C)cc2)cc1,284,1.1,i,i,-16,5
Cc1cc(=O)[nH]c2sc(C(=O)N3c4ccccc4CC3C)c(N)c12 (stereo not drawn),48,.,.,.,.,.
Cc1cc(SCC(=O)NCC(c2cccs2)N2CCOCC2)c(C)cc1Br (stereo not drawn),-11,.,i,i,-11,13
CCOC(=O)N1CCN(C2CCCN(C(=O)c3ccccc3N(C)C)C2)CC1 (stereo not drawn),4,.,i,i,-6,2
COc1ccc(CNC(=O)c2cc3c(=O)n4ccccc4nc3n(Cc3ccco3)c2=N)cc1,.,1.1,.,.,.,.
O=C(c1ccc(-n2cnnn2)cc1)N1CCOCC1,303*,.,i,i,-5,25
CC(C)CSC1=NSC2=NC(=O)/C(=C\c3ccccc3)C(=N)N12,20,139*,20*,i,22*,39
O=C(NNC(=O)C1CCCC1)c1cc([N+](=O)[O-])cc([N+](=O)[O-])c1,-3,.,.,.,.,.
O=C(CNC(=O)c1ccco1)OCc1ccc(Br)cc1,13,.,i,i,-9,-76*
COc1cccc(C(=O)NC(=S)Nc2ccc3c4c(cccc24)CC3)c1,6,5*,i,i,-6,0

# Screens from PubChem BioAssay.
